# Measured values taken from ChEMBL document CHEMBL4312027, “Synthesis, characterization, and biological activity of a triphenylphosphonium-containing imidazolium salt against select bladder cancer cell lines” (Eur J Med Chem, 2020).
# Activity calls are given as the source filed them. The rule behind the calls is not given here.
# Assays:
# [1] = test system: RT-4; assay: Growth inhibition of human RT4 cells at 250 uM measured after 5 to 60 mins by Celltiter-Glo luminescent cell viability assay; assay type: functional, cell-based
# How it was run: (§1)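 Cells seeded 10000/well, 24 h, then exposed in ATCC-recommended medium to 62.5–2000 μM (two-fold steps) or vehicle for the set time (5–60 min), then normal medium. After 24 h, plates equilibrated 30 min at room temperature, CellTiter-Glo added, 2 min at room temperature, luminescence read. Survival relative to vehicle control; quadruplicate.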
# [2] = test system: RT-112; assay: Growth inhibition of human RT112 cells at 500 uM by Celltiter-Glo luminescent cell viability assay; assay type: functional, cell-based; conditions: TDE = time-dependent effect; how it was run: as §1
# [3] = test system: TCC-SUP; assay: Growth inhibition of human TCCSUP cells measured after 1 hr by Celltiter-Glo luminescent cell viability assay; assay type: functional; how it was run: as §1
# [4] = test system: RT-4; assay: Growth inhibition of human RT4 cells measured after 1 hr by Celltiter-Glo luminescent cell viability assay; assay type: functional; conditions: RT-4, 1 h; how it was run: as §1
# [5] = test system: RT-112; assay: Growth inhibition of human RT112 cells measured after 1 hr by Celltiter-Glo luminescent cell viability assay; assay type: functional; conditions: RT-112, 1 h; how it was run: as §1
# [6] = test system: HOP-92; assay: Growth inhibition of human HOP92 cells assessed as growth percent at 10 uM incubated for 48 hrs by sulforhodamine B assay relative to control; assay type: functional; conditions: HOP-92, 48 h, read-out: Activity
# [7] = test system: HCC 2998; assay: Growth inhibition of human HCC2998 cells assessed as growth percent at 10 uM incubated for 48 hrs by sulforhodamine B assay relative to control; assay type: functional; conditions: HCC 2998, 48 h, read-out: Activity
# [8] = test system: HCT-116; assay: Growth inhibition of human HCT116 cells assessed as growth percent at 10 uM incubated for 48 hrs by sulforhodamine B assay relative to control; assay type: functional; conditions: HCT-116, 48 h, read-out: Activity
# [9] = test system: HCT-15; assay: Growth inhibition of human HCT15 cells assessed as growth percent at 10 uM incubated for 48 hrs by sulforhodamine B assay relative to control; assay type: functional; conditions: HCT-15, 48 h, read-out: Activity
# [10] = test system: SF-295; assay: Growth inhibition of human SF295 cells assessed as growth percent at 10 uM incubated for 48 hrs by sulforhodamine B assay relative to control; assay type: functional; conditions: SF-295, 48 h, read-out: Activity
# [11] = test system: U-251; assay: Growth inhibition of human U251 cells assessed as growth percent at 10 uM incubated for 48 hrs by sulforhodamine B assay relative to control; assay type: functional; conditions: U-251, 48 h, read-out: Activity
# [12] = test system: MDA-MB-435; assay: Growth inhibition of human MDA-MB-435 cells assessed as growth percent at 10 uM incubated for 48 hrs by sulforhodamine B assay relative to control; assay type: functional; conditions: MDA-MB-435, 48 h, read-out: Activity
# [13] = test system: OVCAR-5; assay: Growth inhibition of human OVCAR5 cells assessed as growth percent at 10 uM incubated for 48 hrs by sulforhodamine B assay relative to control; assay type: functional; conditions: OVCAR-5, 48 h, read-out: Activity
# [14] = test system: OVCAR-8; assay: Growth inhibition of human OVCAR8 cells assessed as growth percent at 10 uM incubated for 48 hrs by sulforhodamine B assay relative to control; assay type: functional; conditions: OVCAR-8, 48 h, read-out: Activity
# [15] = test system: NCI/ADR-RES; assay: Growth inhibition of human NCI/ADR-RES cells assessed as growth percent at 10 uM incubated for 48 hrs by sulforhodamine B assay relative to control; assay type: functional; conditions: read-out: Activity
# [16] = test system: SN12C; assay: Growth inhibition of human SN12C cells assessed as growth percent at 10 uM incubated for 48 hrs by sulforhodamine B assay relative to control; assay type: functional; conditions: read-out: Activity
# [17] = test system: UO-31; assay: Growth inhibition of human UO31 cells assessed as growth percent at 10 uM incubated for 48 hrs by sulforhodamine B assay relative to control; assay type: functional; conditions: UO-31, 48 h, read-out: Activity
# [18] = test system: MCF7; assay: Growth inhibition of human MCF7 cells assessed as growth percent at 10 uM incubated for 48 hrs by sulforhodamine B assay relative to control; assay type: functional; conditions: MCF7, 48 h, read-out: Activity
# [19] = test system: BT-549; assay: Growth inhibition of human BT549 cells assessed as growth percent at 10 uM incubated for 48 hrs by sulforhodamine B assay relative to control; assay type: functional; conditions: BT-549, 48 h, read-out: Activity
# [20] = test system: T47D; assay: Growth inhibition of human T47D cells assessed as growth percent at 10 uM incubated for 48 hrs by sulforhodamine B assay relative to control; assay type: functional; conditions: read-out: Activity
# [21] = test system: UMUC3; assay: Cell cycle arrest in human UM-UC-3 cells assessed as increase in cell accumulation at sub-G1 phase at 250 to 500 uM incubated for 1 hr measured after culturing in normal medium for 24 hrs by propidium iodide/RNase staining based FACScan flow cytometry analysis; assay type: functional
# How it was run: (§2)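 Seeded at 300,000 cells/well in triplicate per treatment; 24 h later exposed to 250 or 500 μM or vehicle for 1 h. After 24 h in normal media, media plus cells were collected, washed, fixed in cold 70% ethanol (4 °C, 30 min), treated with phosphate citric acid buffer, stained with PI/RNase and gated for sub-G1 by flow cytometry.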
# [22] = test system: J82; assay: Cell cycle arrest in human J82 cells assessed as increase in cell accumulation at sub-G1 phase at 250 to 500 uM incubated for 1 hr measured after culturing in normal medium for 24 hrs by propidium iodide/RNase staining based FACScan flow cytometry analysis; assay type: functional; how it was run: as §2
# [23] = test system: RT-112; assay: Cell cycle arrest in human RT112 cells assessed as increase in cell accumulation at sub-G1 phase at 250 uM incubated for 1 hr measured after culturing in normal medium for 24 hrs by propidium iodide/RNase staining based FACScan flow cytometry analysis; assay type: functional; how it was run: as §2
# [24] = test system: Mus musculus; assay: Antitumor activity against anesthetized BBN-induced bladder tumor mouse model assessed as increase in cleaved caspase 3 level in necrotic region at 1500 uM administered via intravesical instillation treated for 1 hr administered as 2 doses at 24 hrs interval and measured at 24 hrs after final treatment by hematoxylin and eosin staining based immunohistochemical analysis; assay type: functional, organism-based
# [25] = test system: RT-112; assay: Cell cycle arrest in human RT112 cells assessed as cell accumulation at sub-G1 phase at 500 uM incubated for 1 hr measured after culturing in normal medium for 24 hrs by propidium iodide/RNase staining based FACScan flow cytometry analysis; assay type: functional; how it was run: as §2
# [26] = test system: RT-112; assay: Induction of apoptosis in human RT112 cells assessed as caspase 9 cleavage at 250 to 500 uM incubated for 1 hr and measured at 24 hrs after treatment by Western blot analysis; assay type: functional, cell-based
# How it was run: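 RT112 seeded 300,000/well; after 24 h, 250 or 500 μM or vehicle. Cells plus floating debris harvested immediately or 24 h after treatment, lysed in RIPA with protease inhibitors. About 30 μg protein heated 10 min at 95 °C with DTT, run on SDS-PAGE. Immunoblotted for PARP and caspase 9, Ran as loading control, ECL detection.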
# [27] = Toxicity in anesthetized female mouse model assessed as fibrosis at 750 to 1500 uM administered via intravesical instillation after bladder evacuation treated for 1 hr followed by repetition of the treatment after 24 hrs and measured at 24 hrs after final treatment; conditions: in vivo, other
# How it was run: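 Female mice anesthetized, 1–3% isoflurane. Bladder evacuated, then 100 μL of 750 or 1500 μM in 10% DMSO/PBS (or vehicle) instilled by 24G angiocatheter. Catheter left in place for a 1 h dwell. Repeated after 24 h; mice sacrificed 24 h after final dose. Bladder histology read for urothelial height and layers.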
compound,measurement,setting,value
[Br-].[Br-].c1ccc([P+](CCCc2n(Cc3ccc4ccccc4c3)c3ccccc3[n+]2Cc2ccc3ccccc3c2)(c2ccccc2)c2ccccc2)cc1,growth inhibition (GI),[1],Active
same,growth inhibition (GI),[2],Tde
same,GI50,[3],240 µM
same,GI50,[4],150 µM
same,GI50,[5],200 µM
same,growth at 10 µM,[6],46.3%
same,growth at 10 µM,[7],53.9%
same,growth at 10 µM,[8],24.2%
same,growth at 10 µM,[9],85.5%
same,growth at 10 µM,[10],41.1%
same,growth at 10 µM,[11],46.5%
same,growth at 10 µM,[12],25.2%
same,growth at 10 µM,[13],60.1%
same,growth at 10 µM,[14],70.2%
same,growth at 10 µM,[15],83.7%
same,growth at 10 µM,[16],55%
same,growth at 10 µM,[17],61.2%
same,growth at 10 µM,[18],73.9%
same,growth at 10 µM,[19],68.1%
same,growth at 10 µM,[20],56.9%
same,Activity,[21],Active
same,Activity,[22],Active
same,Activity,[23],Active
same,Activity,[24],Active
same,Activity,[25],inactive
same,Activity,[26],inactive
same,Activity,[27],Non-Toxic
